In experiment [1] the target is T1, Dihydrofolate reductase (Gallus gallus) (UniProt P00378).
T1 sequence (whole entry): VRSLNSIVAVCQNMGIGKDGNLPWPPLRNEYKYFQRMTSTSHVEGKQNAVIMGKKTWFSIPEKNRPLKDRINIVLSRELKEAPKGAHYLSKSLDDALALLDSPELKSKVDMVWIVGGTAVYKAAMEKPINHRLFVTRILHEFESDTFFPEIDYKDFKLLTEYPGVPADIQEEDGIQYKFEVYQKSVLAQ

Experiment [2] has as its target T2, Dihydrofolate reductase (Bos taurus) (UniProt P00376).
T2 sequence (whole entry): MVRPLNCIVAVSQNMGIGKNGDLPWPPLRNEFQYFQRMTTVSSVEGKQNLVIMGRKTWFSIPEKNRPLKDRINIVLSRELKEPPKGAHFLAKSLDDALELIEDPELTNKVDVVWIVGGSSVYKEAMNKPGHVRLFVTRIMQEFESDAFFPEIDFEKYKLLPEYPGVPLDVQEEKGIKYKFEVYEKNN

Experiment [3] addresses T2, Dihydrofolate reductase (Bos taurus). The experiment is described as follows: Inhibitory activity against bovine liver Dihydrofolate reductase at pH 7.2. A digest of the protocol: (§1)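 DHFR from chicken liver and from bovine liver, each assayed at pH 7.2 by the group's earlier-reported inhibition procedure. Potency is expressed as an apparent inhibition constant, reported as log(1/Ki app).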

The target of experiment [4] is T1, Dihydrofolate reductase (Gallus gallus). The experiment is described as follows: Inhibitory activity against chicken Dihydrofolate reductase at pH 7.2. A digest of the protocol:
as §1

On to `Nc1ncc(Cc2ccc(OC(F)(F)F)cc2)c(N)n1`, for which the Log 1/Ki app amounted to 4.26 in experiment [1] and 5.42 in experiment [2].
In turn, `COc1ccc(Cc2cnc(N)nc2N)cc1C(F)(F)F` showed a Log 1/Ki app in experiment [1] of 4.99.
Regarding `COc1ccc(Cc2cnc(N)nc2N)cc1OC`, the Log 1/Ki app in experiment [1] turned out to be 4.46; in experiment [2] it was 5.66.
As for `CCCCOCc1cccc(Cc2cnc(N)nc2N)c1`, the Log 1/Ki app in experiment [1] came out at 5.17.
On the same count and under the same terms, in the case of `Nc1ncc(Cc2ccccc2)c(N)n1` it was 4.71; in that of `CN(C)c1ccc(Cc2cnc(N)nc2N)cc1`, 4.01.
In turn, `Nc1ncc(Cc2ccc(F)cc2)c(N)n1` returned a Log 1/Ki app in experiment [1] of 4.79.
Same read-out and setting: the result for `CC(=O)Nc1ccc(Cc2cnc(N)nc2N)cc1` reads 4.26; that for `Nc1ncc(Cc2cccc(F)c2)c(N)n1`, 4.7; that for `Nc1ncc(Cc2ccc([N+](=O)[O-])cc2)c(N)n1`, 4.37.
In experiment [3], `Nc1ncc(Cc2cc(O)cc(O)c2)c(N)n1` returned a Log 1/Ki app of 3.39.
Consider `Nc1ncc(Cc2cccc(I)c2)c(N)n1`, for which the Log 1/Ki app was determined as 4.79 in experiment [1] and 6.15 in experiment [2].
`Cc1cccc(Cc2cnc(N)nc2N)c1` registered a Log 1/Ki app in experiment [1] of 4.72.
`COCCOc1c(OC)cc(Cc2cnc(N)nc2N)cc1OC` came in with a Log 1/Ki app in experiment [1] of 3.64.
Take `Nc1ncc(Cc2cccc(Cl)c2)c(N)n1`: the Log 1/Ki app in experiment [1] stood at 5.01.
In experiment [3], `CCCCCCCOc1ccc(Cc2cnc(N)nc2N)cc1` yielded a Log 1/Ki app of 5.45.
For the compound `COCCOc1cccc(Cc2cnc(N)nc2N)c1`, the Log 1/Ki app in experiment [4] came to 4.83; in experiment [3] it was 5.58.
